Reference: ChEMBL document CHEMBL1133693, “Peptide and peptide mimetic inhibitors of antigen presentation by HLA-DR class II MHC molecules. Design, structure-activity relationships, and X-ray crystal structures” (J Med Chem, 2000)
Non-standard residues stand in square brackets, D forms with d. Residues, ends and D or L forms follow the SMILES beside them. Cha = N[C@@H](CC1CCCCC1)C(=O)O; NMeM = CN[C@@H](CCSC)C(=O)O; NMeS = CN[C@@H](CO)C(=O)O; Nle = CCCC[C@H](N)C(=O)O

Legend:
T-cell [1] = test: T-cell inhibitory potency relative to the IC50 of a(Cha)AAAKTAAAAa-NH2 iMHC class II DRB1*0101; type: functional, Homo sapiens
T-cell [2] = test: T-cell inhibitory potency relative to the IC50 of a(Cha)AAAKTAAAAa-NH2 in MHC class II DRB1*0401; type: functional, Homo sapiens
[3] = Mean relative potency is the ratio of potencies of 'Ac-(Cha)RAMASL-NH2' and compound, to inhibit MHC class II DRB1*0101
Outline: (§1)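 Scintillation proximity competition assay. Test compounds competed against the radioligand, and bound counts were read by scintillation. Ac-(Cha)RAMASL-NH2 was run as standard competitor in every run. Potency is the ratio of standard IC50 to compound IC50.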

[4] = Mean relative potency is the ratio of potencies of 'Ac-(Cha)RAMASL-NH2' and compound, to inhibit MHC class II DRB1*0401; outline: as §1
Cathepsin B (Bos taurus) = Cathepsin B (Bos taurus) (UniProt P07688); test: Percent of original compound remaining with cathepsin B after incubation for 4 hrs was determined by HPLC

| Compound | T-cell inhibition (T-cell [1]) | T-cell inhibition (T-cell [2]) | Mean relative potency [3] | Mean relative potency [4] | % remaining (Cathepsin B (Bos taurus)) |
| --- | --- | --- | --- | --- | --- |
| CSCC[C@H](NC(=O)[C@H](c1ccccc1)N(C)C(=O)[C@H](CCCN=C(N)N)NC(=O)[C@H](CC1CCCCC1)NC(C)=O)C(=O)N(C)[C@@H](C)C(=O)N[C@@H](CO)C(=O)N[C@H](C(N)=O)C(C)(C)C | 7.8 | 2.5 | – | – | – |
| CSCC[C@H](NC(=O)[C@@H]1Cc2ccccc2CN1C(=O)[C@H](CCCN=C(N)N)NC(=O)[C@H](CC1CCCCC1)NC(C)=O)C(=O)N(C)[C@@H](C)C(=O)N[C@@H](CO)C(=O)N(C)[C@@H](C)C(N)=O | 0.86 | 1.5 | – | – | – |
| CSCC[C@H](NC(=O)[C@H](c1ccccc1)N(C)C(=O)[C@H](CCCN=C(N)N)NC(=O)[C@H](CC1CCCCC1)NC(C)=O)C(=O)N[C@@H](C)C(=O)N[C@@H](CO)C(=O)N[C@H](C(N)=O)C(C)(C)C | 5.37 | 3.2 | – | – | – |
| CSCC[C@H](NC(=O)[C@@H](NC(=O)[C@H](CCCN=C(N)N)NC(=O)[C@H](CC1CCCCC1)NC(C)=O)C(C)(C)C)C(=O)N(C)[C@@H](C)C(=O)N[C@@H](CO)C(=O)N[C@H](C(N)=O)C(C)(C)C | 2.9 | 1.5 | – | – | – |
| CC[C@@H](C)[C@H](NC(=O)[C@H](C)NC(=O)[C@H](CCCN=C(N)N)NC(=O)[C@H](CC1CCCCC1)NC(C)=O)C(=O)N[C@@H](C)C(=O)N[C@@H](CO)C(=O)N[C@@H](CC(C)C)C(N)=O | – | – | 0.36 | 1.01 | – |
| CSCC[C@H](NC(=O)[C@H](C)NC(=O)[C@H](CCCN=C(N)N)NC(=O)[C@@H](CC1CC2CCC1C2)NC(C)=O)C(=O)N[C@@H](C)C(=O)N[C@@H](CO)C(=O)N[C@@H](CC(C)C)C(N)=O (stereo partly drawn) | – | – | 1.31 | 1.53 | – |
| CSCC[C@H](NC(=O)[C@H](C)NC(=O)[C@H](CCCN=C(N)N)NC(=O)[C@H](CC1CCCCC1)NC(C)=O)C(=O)N1CCCC[C@@H]1C(=O)N[C@@H](CO)C(=O)N[C@@H](CC(C)C)C(N)=O | – | – | 0.55 | 1.08 | – |
| CSCC[C@H](NC(=O)[C@H](C)NC(=O)[C@H](CCCN=C(N)N)NC(=O)[C@H](CC1CCCCC1)NC(C)=O)C(=O)N1CCC[C@@H]1C(=O)N[C@@H](CO)C(=O)N[C@@H](CC(C)C)C(N)=O | – | – | 1.37 | 0.7 | – |
| CSCC[C@H](NC(=O)[C@H](C)NC(=O)[C@H](CCCN=C(N)N)NC(=O)[C@H](CC1CCCCC1)NC(C)=O)C(=O)N[C@H](C)C(=O)N[C@@H](CO)C(=O)N(C)[C@@H](CC(C)C)C(N)=O | – | – | 0.85 | 0.77 | 0% |
| CSCC[C@H](NC(=O)[C@H](C)NC(=O)[C@H](CCCN=C(N)N)NC(=O)[C@H](CC1CCCCC1)NC(C)=O)C(=O)N[C@H](C)C(=O)N[C@@H](CO)C(=O)N[C@@H](CC(C)C)C(=O)N(C)C | – | – | 1.4 | 1.6 | – |
| CSCC[C@H](NC(=O)[C@H](C)NC(=O)[C@H](CCCN=C(N)N)NC(=O)[C@H](CC1CCCCC1)NC(C)=O)C(=O)N[C@H](C)C(=O)N[C@@H](CO)C(=O)N[C@H](C(N)=O)C(C)(C)C | – | – | 1.64 | 1.46 | – |
| CC(=O)N[C@@H](CC1CCCCC1)C(=O)N[C@@H](CCCN=C(N)N)C(=O)N[C@@H](C)C(=O)N[C@@H](CC(C)C)C(=O)N[C@@H](C)C(=O)N[C@@H](CO)C(=O)N[C@@H](CC(C)C)C(N)=O (Ac-[Cha]RALASL-NH2) | – | – | 0.55 | 0.54 | – |
| CSCC[C@H](NC(=O)[C@H](C)NC(=O)[C@H](CCCN=C(N)N)NC(=O)[C@H](CC1CCCCC1)NC(C)=O)C(=O)N[C@@H](C)C(=O)N(C)[C@@H](CO)C(=O)N[C@@H](CC(C)C)C(N)=O (Ac-[Cha]RAMA[NMeS]L-NH2) | – | – | 0.5 | 0.97 | – |
| CSCC[C@@H](C(=O)N[C@@H](C)C(=O)N[C@@H](CO)C(=O)N[C@@H](CC(C)C)C(N)=O)N(C)C(=O)[C@H](C)NC(=O)[C@H](CCCN=C(N)N)NC(=O)[C@H](CC1CCCCC1)NC(C)=O (Ac-[Cha]RA[NMeM]ASL-NH2) | – | – | 0.046 | 0.005 | – |
| CCCC[C@H](NC(=O)[C@H](C)NC(=O)[C@H](CCCN=C(N)N)NC(=O)[C@H](CC1CCCCC1)NC(C)=O)C(=O)N[C@@H](C)C(=O)N[C@@H](CO)C(=O)N[C@@H](CC(C)C)C(N)=O (Ac-[Cha]RA[Nle]ASL-NH2) | – | – | 0.77 | 0.4 | – |
| CSCC[C@H](NC(=O)[C@H](CCSC)NC(=O)[C@H](CCCN=C(N)N)NC(=O)[C@H](CC1CCCCC1)NC(C)=O)C(=O)N[C@@H](C)C(N)=O (Ac-[Cha]RMMA-NH2) | – | – | 0.59 | 0.15 | – |
